Data from article PMC3566393 (Biological Trace Element Research, 2012).
Read-outs that look alike come from different tables or passages of the source. Blank lines part the entries; values can stand above or below the compound they belong to.

Assays:
rat TRPV1 = rat TRPV1 (Rattus norvegicus, UniProt O35433); test: Vanilloid-induced 45Ca2+ uptake in TRPV1/HaCaT cells; type: cell-based; conditions: for Effect on CAPS-induced 45Ca2+ uptake (in words): 2 μM CAPS, up to highest concentration 4 mM
[1] = 1:1 complexes; cited from earlier work
[2] = cited from earlier work
CD1 mice = test: Eye wipe test; type: in vivo; conditions: 100 μM CAPS dropped into the eye with 1 mM CoCl2 or 5 μM CapZ, n = 8
Procedure, shortened: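 Defensive eye-wiping movements were then counted. Data were means ± SD from eight independent experiments. Inhibition was tested by paired t test (P < 0.05).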

TRPV1 [3] = target: T1, TRPV1 (Rattus norvegicus, UniProt O35433); test: Cobalt histochemistry on HaCaT cell line expressing TRPV1 ectopically; type: cell-based; conditions: 20 μM CAPS + 5 mM Co2+; CapZ 300 nM-100 μM, RuRed 500 nM-100 μM
TRPV1 [4] = target: T1, TRPV1; test: Cobalt histochemistry on 3T3 cell line expressing TRPV1 ectopically; type: cell-based; conditions: 10 min, ± S.D.
rat TRPV1 Y627W mutant = rat TRPV1 Y627W mutant (Rattus norvegicus, UniProt O35433, Y627W); test: CAPS-evoked 45Ca2+ influx in cells expressing the TRPV1 Y627W point mutant; type: cell-based; conditions: read-out: IC50, 45Ca2+ influx, 4 μM CAPS
wild-type TRPV1 = wild-type TRPV1 (Rattus norvegicus, UniProt O35433); test: CAPS-evoked 45Ca2+ influx in cells transiently transfected with wild-type TRPV1; type: cell-based; conditions: read-out: IC50, 45Ca2+ influx, 4 μM CAPS
rat TRPV1 D646N mutant = rat TRPV1 D646N mutant (Rattus norvegicus, UniProt O35433, D646N); test: CAPS-evoked 45Ca2+ influx in cells expressing the TRPV1 D646N point mutant; type: cell-based; conditions: read-out: IC50, 45Ca2+ influx, 4 μM CAPS
[5] = test system: TRPV1+ dorsal root ganglion neurons; test: Cobalt histochemistry in primary DRG sensory neuron cultures; type: cell-based, rat; conditions: 20 μM CAPS, Co2+-uptake medium
rat TRPV1 N628W mutant = rat TRPV1 N628W mutant (Rattus norvegicus, UniProt O35433, N628W); test: CAPS-evoked 45Ca2+ influx in cells expressing the TRPV1 N628W point mutant; type: cell-based; conditions: read-out: IC50, 45Ca2+ influx, 4 μM CAPS
3T3 cell line = test: Cobalt histochemistry on 3T3 cell line without TRPV1; type: cell-based; conditions: 20 μM CAPS + 5 mM Co2+
rat TRPV1 E651W mutant = rat TRPV1 E651W mutant (Rattus norvegicus, UniProt O35433, E651W); test: CAPS-evoked 45Ca2+ influx in cells expressing the TRPV1 E651W point mutant; type: cell-based; conditions: read-out: IC50, 45Ca2+ influx, 4 μM CAPS
TRPV1/3T3 cells = TRPV1/3T3 cells (Rattus norvegicus, UniProt O35433); test: CAPS-induced TRPV1-mediated 45Ca2+ accumulation with VGCC blocker; type: cell-based; conditions: data not shown
TRPV1/3T3 cells, sequence (O35433 whole entry): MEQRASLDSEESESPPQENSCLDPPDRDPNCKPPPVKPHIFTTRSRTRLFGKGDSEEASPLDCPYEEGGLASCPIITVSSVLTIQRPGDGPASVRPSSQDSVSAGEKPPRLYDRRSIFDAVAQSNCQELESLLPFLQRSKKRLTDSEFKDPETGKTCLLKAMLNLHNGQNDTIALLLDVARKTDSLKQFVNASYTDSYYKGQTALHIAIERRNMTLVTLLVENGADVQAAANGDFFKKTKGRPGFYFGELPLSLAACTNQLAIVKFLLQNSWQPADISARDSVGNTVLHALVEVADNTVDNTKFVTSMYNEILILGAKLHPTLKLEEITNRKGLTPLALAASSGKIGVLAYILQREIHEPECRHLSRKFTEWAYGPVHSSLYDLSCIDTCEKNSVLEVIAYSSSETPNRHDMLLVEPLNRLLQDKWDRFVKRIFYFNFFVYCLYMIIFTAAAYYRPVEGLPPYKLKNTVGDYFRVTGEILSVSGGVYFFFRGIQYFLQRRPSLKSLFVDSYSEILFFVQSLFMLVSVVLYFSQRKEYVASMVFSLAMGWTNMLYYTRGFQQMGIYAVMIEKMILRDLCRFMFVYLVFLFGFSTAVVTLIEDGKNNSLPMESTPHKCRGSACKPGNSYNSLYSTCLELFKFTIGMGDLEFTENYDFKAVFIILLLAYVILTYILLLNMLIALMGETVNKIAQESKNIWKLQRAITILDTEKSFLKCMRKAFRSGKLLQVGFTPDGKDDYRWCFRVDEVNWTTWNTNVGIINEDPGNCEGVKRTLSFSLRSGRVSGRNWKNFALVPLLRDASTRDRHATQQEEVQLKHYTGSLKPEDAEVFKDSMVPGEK

T1 sequence (O35433 whole entry): as above
rat TRPV1, sequence (O35433 whole entry): as above
rat TRPV1 E651W mutant, sequence (O35433 whole entry E651W): as the sequence (O35433 whole entry) above, with E651W counted along it
rat TRPV1 D646N mutant, sequence (O35433 whole entry D646N): as the sequence (O35433 whole entry) above, with D646N counted along it
rat TRPV1 N628W mutant, sequence (O35433 whole entry N628W): as the sequence (O35433 whole entry) above, with N628W counted along it
wild-type TRPV1, sequence (O35433 whole entry): as the sequence (O35433 whole entry) above
rat TRPV1 Y627W mutant, sequence (O35433 whole entry Y627W): as the sequence (O35433 whole entry) above, with Y627W counted along it

IC50 (rat TRPV1): 20 µM
Compound: CN(C)CCC=C1c2ccccc2CCc2ccccc21 [AMI, Amitriptyline, reference compound]

Concentration causing full activation (EC100) of TRPV1 (rat TRPV1; pH 7.5, 45Ca2+ uptake assay): Approximately 1 μM
Compound: COc1cc(CNC(=O)CCCC/C=C/C(C)C)ccc1O [CAPS, capsaicin, reference compound]

Compound: [Ca+2] [Ca^2+]
Stability constant of the complex formed between M2+ and tryptophan [1]: 2.55 ± 0.08
Ionic radius [2]: 100 picometres

Mean gray value (intracellular CoS) (TRPV1 [4]; CAPS + Co2+ + CapZ (5 μM CapZ), n = 100): 76.92 ± 22.21
Compound: Oc1cc2c(cc1O)CN(C(=S)NCCc1ccc(Cl)cc1)CCC2 [CapZ, capsazepine, reference compound]
Effect on vanilloid-evoked eye wiping movements (CD1 mice): Inhibition
Effect on CAPS-induced cellular Co2+ accumulation (TRPV1 [3]): inhibited the cellular entry of Co^2+ in a dose-dependent manner

IC50 (rat TRPV1 Y627W mutant): 18.6 µM
IC50 (wild-type TRPV1): 18.3 µM
IC50 (rat TRPV1; read-out: IC50 of Co2+, in the presence of 0 μM cold Ca2+): 7.94 µM
IC50 (rat TRPV1; read-out: IC50 of Co2+, in the presence of 0.0625 μM CAPS): 94.8 µM
IC50 (rat TRPV1; read-out: IC50 of Co2+, in the presence of 0.125 μM CAPS): 58 µM
IC50 (rat TRPV1; read-out: IC50 of Co2+, in the presence of 0.25 μM CAPS): 73.2 µM
IC50 (rat TRPV1; read-out: IC50 of Co2+, in the presence of 0.5 μM CAPS): 32.6 µM
IC50 (rat TRPV1; read-out: IC50 of Co2+, in the presence of 1 μM CAPS): 19.2 µM
IC50 (rat TRPV1; read-out: IC50 of Co2+, in the presence of 2 μM CAPS): 22.6 µM
IC50 (rat TRPV1; read-out: IC50 of Co2+, in the presence of 4 μM CAPS): 15.6 µM
IC50 (rat TRPV1; read-out: IC50 of Co2+, in the presence of 15.625 μM cold Ca2+): 51.2 µM
IC50 (rat TRPV1; read-out: IC50 of Co2+, in the presence of 31.25 μM cold Ca2+): 72.7 µM
IC50 (rat TRPV1; read-out: IC50 of Co2+, in the presence of 62.5 μM cold Ca2+): 79.1 µM
IC50 (rat TRPV1; read-out: IC50 of Co2+, in the presence of 125 μM cold Ca2+): 189 µM
IC50 (rat TRPV1 D646N mutant): 25.7 µM
Mean gray value (intracellular CoS) (TRPV1 [4]; CAPS + Co2+ (20 μM CAPS + 5 mM Co2+), n = 111): 124.4 ± 21.51
IC50 (rat TRPV1 N628W mutant): 16.4 µM
IC50 (rat TRPV1 E651W mutant): 15.3 µM
Compound: [Co+2] [Co^2+]
Stability constant of the complex formed between M2+ and tryptophan [1]: 4.34 ± 0.07
Effect on vanilloid-evoked eye wiping movements (CD1 mice): decreased the frequency of vanilloid-evoked defending movements
CAPS-induced Co2+ accumulation in sensory neurons [5]: enters into the cytosol of specific PNS sensory neurons
Ionic radius [2]: 65 picometres
Co2+ staining in the absence of TRPV1 (3T3 cell line): No substantial staining

Compound: [Cu+2] [Cu^2+]
Stability constant of the complex formed between M2+ and tryptophan [1]: 8.05 ± 0.05
Ionic radius [2]: 73 picometres

Effect on CAPS-induced 45Ca2+ uptake (in words) (rat TRPV1; TRPV1/HaCaT cells): little or no effect
Compound: [La+3] [La^3+]

Effect on CAPS-induced 45Ca2+ uptake (in words) (rat TRPV1; TRPV1/HaCaT cells): little or no effect
Compound: [Mg+2] [Mg^2+]
Stability constant of the complex formed between M2+ and tryptophan [1]: 2.84 ± 0.08
Ionic radius [2]: 72 picometres

Effect on CAPS-induced 45Ca2+ uptake (in words) (rat TRPV1; TRPV1/HaCaT cells): little or no effect
Compound: [Mn+2] [Mn^2+]
Stability constant of the complex formed between M2+ and tryptophan [1]: 3.34 ± 0.05
Ionic radius [2]: 67 picometres

Compound: [Ni+2] [Ni^2+]
Stability constant of the complex formed between M2+ and tryptophan [1]: 5.31 ± 0.06
Ionic radius [2]: 69 picometres

Compound: N.N.N.N.N.N.N.N.N.N.N.N.N.N.[Cl-].[Cl-].[Cl-].[Cl-].[Cl-].[Cl-].[O-2].[O-2].[Ru+3].[Ru+3].[Ru+4] [RuRed, Ruthenium Red, reference compound]
IC50 (rat TRPV1 Y627W mutant): 0.26 µM
IC50 (wild-type TRPV1): 0.87 µM
Effect on CAPS-induced cellular Co2+ accumulation (TRPV1 [3]): blocked
IC50 (rat TRPV1 D646N mutant): 12.8 µM
IC50 (rat TRPV1 N628W mutant): 1.33 µM
IC50 (rat TRPV1 E651W mutant): 0.94 µM

Effect on CAPS-induced 45Ca2+ uptake (in words) (rat TRPV1; TRPV1/HaCaT cells): only partial inhibitor
Decrease of the maximal ion influx achieved (rat TRPV1; TRPV1/HaCaT cells, CAPS-induced 45Ca2+ uptake): 30%
Compound: [Zn+2] [Zn^2+]
Stability constant of the complex formed between M2+ and tryptophan [1]: 5.00 ± 0.08
Ionic radius [2]: 74 picometres

Effect on CAPS-induced TRPV1-mediated 45Ca2+ accumulation (TRPV1/3T3 cells): did not decrease
Compound: COC(=O)C1=C(C)NC(C)=C(C(=O)OCC(C)C)C1c1ccccc1[N+](=O)[O-] (stereo not shown) [nisoldipine]
